“And” between values parts separate entries of the source, which are not always exact repeats. Identical values can stand only once.

As a reminder, the IC50 is the concentration needed to halve the response being measured. High values mean weaker potency in that assay, low ones greater potency in that assay. Broadly, the EC50 is the concentration at which the effect is half-maximal. Read a low EC50 as an effect from little substance.

For assay [1], the target named is T1, 5-hydroxytryptamine receptor 1B (Homo sapiens, UniProt P28222). As to the kind of experiment: Displacement of [3H]5-HT binding from the cloned human 5-hydroxytryptamine 1B receptor stably expressed in CHO cells. In kind it is cell-based.
In assay [2] the target is T2, 5-hydroxytryptamine receptor 1D (Homo sapiens, UniProt P28221). In words: Displacement of [3H]5-HT binding from the cloned human 5-hydroxytryptamine 1D receptor stably expressed in CHO cells. In kind it is cell-based. In general terms: Displacement assays read how much labelled ligand stays bound in the presence of the test substance.
Assay [3] has as its target T2, 5-hydroxytryptamine receptor 1D. In words: Stimulation of [35S]GTP-gamma-S, binding in CHO cells expressing the 5-hydroxytryptamine 1D receptor. In kind it is functional, cell-based. (Binding of GTPγS marks nucleotide exchange on a G protein.)
The target of assay [4] is T3, 5-hydroxytryptamine receptor 1A (Homo sapiens, UniProt P08908).
T3 sequence (P08908 whole entry): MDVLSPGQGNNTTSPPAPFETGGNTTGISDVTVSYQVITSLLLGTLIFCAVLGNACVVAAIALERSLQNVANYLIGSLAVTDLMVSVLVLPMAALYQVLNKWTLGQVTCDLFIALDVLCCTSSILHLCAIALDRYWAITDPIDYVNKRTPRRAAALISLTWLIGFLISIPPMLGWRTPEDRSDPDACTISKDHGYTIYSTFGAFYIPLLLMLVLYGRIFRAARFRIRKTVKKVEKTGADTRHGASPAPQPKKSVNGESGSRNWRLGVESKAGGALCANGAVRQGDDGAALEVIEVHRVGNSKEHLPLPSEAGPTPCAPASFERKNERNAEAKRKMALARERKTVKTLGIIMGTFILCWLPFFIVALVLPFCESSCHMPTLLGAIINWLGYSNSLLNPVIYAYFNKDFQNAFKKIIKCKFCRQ
As to the kind of experiment: Affinity of compound towards 5-hydroxytryptamine 1A receptor was evaluated using radioligand binding technique.

The target of assay [5] is T1, 5-hydroxytryptamine receptor 1B. As to the kind of experiment: Affinity of compound towards 5-hydroxytryptamine 1B receptor was evaluated using radioligand binding technique.
Assay [6] addresses T2, 5-hydroxytryptamine receptor 1D. As to the kind of experiment: Affinity of compound towards 5-hydroxytryptamine 1D receptor was evaluated using radioligand binding technique.
Assay [7] deals with 5-hydroxytryptamine receptor 2A (Rattus norvegicus) (UniProt P14842). In words: Affinity of compound towards rat 5-hydroxytryptamine 2A receptor was evaluated using radioligand binding technique.
Assay [8] deals with Rattus norvegicus. In words: Hepatic portal vein plasma concentration after administration. In kind it is functional, organism-based. The method, boiled down: (§1)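 Fasted (≥12 h) rats, ~300 g, given 3 mg/kg orally in aqueous formulation (5 mL/kg); four rats per time point, isoflurane anaesthesia, hepatic portal vein blood at 0.5 or 2 h; plasma extracted (liquid-liquid or solid-phase) and analysed by reversed-phase HPLC with UV or fluorescence detection.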

Assay [9] has as its system Rattus norvegicus. As to the kind of experiment: Hepatic portal vein plasma concentration after oral administration. In kind it is functional, organism-based. The method, boiled down: as §1

5-hydroxytryptamine receptor 2A (Rattus norvegicus), sequence (P14842 whole entry, looked up): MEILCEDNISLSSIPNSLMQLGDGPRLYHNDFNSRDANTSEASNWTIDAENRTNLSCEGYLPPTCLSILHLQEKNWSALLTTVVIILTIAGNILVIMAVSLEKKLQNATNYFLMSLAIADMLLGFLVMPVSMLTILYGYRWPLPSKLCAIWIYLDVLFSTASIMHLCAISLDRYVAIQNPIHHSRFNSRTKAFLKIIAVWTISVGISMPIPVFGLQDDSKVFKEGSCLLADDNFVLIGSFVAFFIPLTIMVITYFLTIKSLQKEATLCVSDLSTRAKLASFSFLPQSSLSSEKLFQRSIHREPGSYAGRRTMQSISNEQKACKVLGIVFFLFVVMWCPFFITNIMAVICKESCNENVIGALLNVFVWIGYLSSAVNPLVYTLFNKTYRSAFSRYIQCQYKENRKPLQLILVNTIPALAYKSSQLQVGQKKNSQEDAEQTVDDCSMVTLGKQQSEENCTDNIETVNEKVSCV
T2 sequence (P28221 whole entry): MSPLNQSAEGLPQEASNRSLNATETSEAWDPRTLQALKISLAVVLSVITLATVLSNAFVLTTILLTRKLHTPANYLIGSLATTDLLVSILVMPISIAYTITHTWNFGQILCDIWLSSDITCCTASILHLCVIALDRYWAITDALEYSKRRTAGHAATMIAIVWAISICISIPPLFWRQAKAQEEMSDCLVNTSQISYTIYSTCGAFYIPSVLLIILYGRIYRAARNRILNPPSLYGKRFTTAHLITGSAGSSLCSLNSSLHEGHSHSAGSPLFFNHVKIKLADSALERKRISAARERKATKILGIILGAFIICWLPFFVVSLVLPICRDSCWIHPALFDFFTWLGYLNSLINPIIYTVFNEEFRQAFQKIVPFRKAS
T1 sequence (P28222 whole entry): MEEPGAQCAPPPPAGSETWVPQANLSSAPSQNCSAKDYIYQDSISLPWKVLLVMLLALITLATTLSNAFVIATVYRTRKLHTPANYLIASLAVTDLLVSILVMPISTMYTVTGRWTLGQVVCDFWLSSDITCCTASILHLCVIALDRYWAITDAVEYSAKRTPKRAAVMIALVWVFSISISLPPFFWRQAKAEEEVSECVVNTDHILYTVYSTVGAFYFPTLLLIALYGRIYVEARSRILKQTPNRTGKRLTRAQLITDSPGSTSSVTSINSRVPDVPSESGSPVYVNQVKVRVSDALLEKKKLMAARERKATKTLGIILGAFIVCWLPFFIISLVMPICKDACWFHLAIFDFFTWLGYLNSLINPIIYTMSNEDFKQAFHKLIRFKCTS

As for `C=CCNC[C@@H]1CCN(CCc2c[nH]c3ccc(-n4cnnc4)cc23)C1`, the results for the IC50 in assay [1] and in [2] were 325 nM and 17 nM, respectively.

Take `CC(=O)Nc1ccc(CNC[C@@H]2CCN(CCc3c[nH]c4ccc(-n5cnnc5)cc34)C2)cc1`: the results for the half-inhibitory concentration (IC50) in assay [1] and in assay [2] were 165 nM and 12 nM, respectively. Moreover, in assay [3], the EC50 came to 10 nM.

Regarding `C[C@@H](c1ccccc1)N(C)C[C@@H]1CCN(CCc2c[nH]c3ccc(Cn4cncn4)cc23)C1`, the IC50 in [1] is 87 nM; in assay [2] it was 0.7 nM. Moreover, in [3], the EC50 amounted to 4.5 nM.

On to `CN(Cc1ccccc1)C[C@@H]1CCN(CCc2c[nH]c3ccc(C[C@H]4COC(=O)N4C)cc23)C1`, for which the values for the IC50 in [1] and in [2] were 69 nM and 1.7 nM, respectively. The EC50 in [3] was determined as 3.2 nM.

The compound `CN(C)CCc1c[nH]c2ccc(-n3cnnc3)cc12` displayed a concentration for half-maximal inhibition (IC50) in assay [1] of 1.3 nM. This compound gave an EC50 in [3] of 0.4 nM.

Regarding `CC(C)(NC[C@@H]1CCN(CCc2c[nH]c3ccc(-n4cnnc4)cc23)C1)c1ccccc1`, the IC50 in [1] came out at 39 nM; in assay [2], 1 nM. Moreover, the EC50 in assay [3] was 0.3 nM.

As for `c1ccc(CCNC[C@@H]2CCN(CCc3c[nH]c4ccc(-n5cnnc5)cc34)C2)cc1`, the results for the IC50 in assay [1] and in [2] were 125 nM and 2.6 nM, respectively. For the same compound, the EC50 in assay [3] was 6.2 nM.

In the case of `C[C@H](NC[C@@H]1CCN(CCc2c[nH]c3ccc(C[C@H]4COC(=O)N4)cc23)C1)c1ccccc1`, the IC50 amounted to 8.7 nM in assay [4]; 50 nM in [5]; 49 nM in [1]; 0.3 nM in [6]; 0.3 nM in assay [2]; 2.2 µM in [7]. This compound also showed an EC50 in assay [3] of 0.5 nM.

Consider `c1ccc(CNC[C@@H]2CCN(CCc3c[nH]c4ccc(-n5cnnc5)cc34)C2)nc1`, for which the IC50 was determined as 48 nM in [1] and 3.6 nM in assay [2].

Consider `c1cncc(CNC[C@@H]2CCN(CCc3c[nH]c4ccc(-n5cnnc5)cc34)C2)c1`, for which the IC50 in assay [1] is 62 nM; in assay [2], 3.8 nM.

Regarding `CN(Cc1ccccc1)C[C@@H]1CCN(CCc2c[nH]c3ccc(-n4cnnc4)cc23)C1`, the IC50 in assay [1] turned out to be 32 nM. The same compound showed an EC50 in [3] of 1.5 nM.

As to `c1ccc(COC[C@@H]2CCCN2CCc2c[nH]c3ccc(-n4cnnc4)cc23)cc1`, the values for the IC50 in assay [1] and in assay [2] were 2.7 nM and 0.81 nM, respectively.

With `CNS(=O)(=O)Cc1ccc2[nH]cc(CCN3CC[C@@H](CNCc4ccccc4)C3)c2c1`, the IC50 in assay [4] came to 41 nM; in assay [5], 62 nM; in assay [1], 62 nM; in [6], 1.1 nM; in [2], 1.1 nM; in assay [7], 5.8 µM. In [3], this compound yielded an EC50 of 3.5 nM.

For the compound `O[C@@H]1CCN(CCc2c[nH]c3ccc(-n4cnnc4)cc23)C1`, the IC50 in assay [1] is 93 nM; in [2], 9 nM. Further, in assay [3], the EC50 was 7.8 nM.

Take `c1cc(CNC[C@@H]2CCN(CCc3c[nH]c4ccc(-n5cnnc5)cc34)C2)co1`: the IC50 in [1] turned out to be 12 nM; in assay [2], 0.45 nM. The compound further displayed an EC50 in assay [3] of 1.3 nM.

As for `c1cc(CNC[C@@H]2CCN(CCc3c[nH]c4ccc(-n5cnnc5)cc34)C2)ccn1`, the IC50 amounted to 110 nM in [1] and 8.5 nM in assay [2]. Also, the EC50 in assay [3] stood at 9.5 nM.

As to `c1ccc(NC[C@@H]2CCN(CCc3c[nH]c4ccc(-n5cnnc5)cc34)C2)cc1`, the IC50 in assay [1] is 87 nM; in assay [2], 9.1 nM.

As for `c1coc(CNC[C@@H]2CCN(CCc3c[nH]c4ccc(-n5cnnc5)cc34)C2)c1`, the IC50 is 20 nM in assay [1] and 1.5 nM in assay [2]. For the same compound, it took 2.8 nM to reach a half-maximal effect in [3] (EC50).

As to `c1cc2[nH]cc(CCN3CCC3)c2cc1-n1cnnc1`, the IC50 in assay [1] turned out to be 4.4 nM; in [2], 1.1 nM.

With `c1ccc(COC[C@@H]2CCN(CCCc3c[nH]c4ccc(-n5cnnc5)cc34)C2)cc1`, the results for the IC50 in assay [1] and in assay [2] were 33 nM and 2.1 nM, respectively.

Turning to `c1ccc(CNC[C@H]2CCN(CCc3c[nH]c4ccc(-n5cnnc5)cc34)C2)cc1`, the IC50 in assay [1] is 47 nM.

Turning to `CC(=O)N(Cc1ccccc1)C[C@@H]1CCN(CCc2c[nH]c3ccc(-n4cnnc4)cc23)C1`, the results for the IC50 in assay [1] and in assay [2] were 11 nM and 1.1 nM, respectively.

Turning to `c1ccc(COC[C@H]2CCCN2CCc2c[nH]c3ccc(-n4cnnc4)cc23)cc1`, the results for the IC50 in assay [1] and in [2] were 575 nM and 95 nM, respectively.

`CN(Cc1ccccc1)C[C@@H]1CCN(CCCc2c[nH]c3ccc(-n4cnnc4)cc23)C1`: the IC50 amounted to 59 nM in assay [1] and 4.2 nM in assay [2].

Regarding `C[C@@H](NC[C@@H]1CCN(CCc2c[nH]c3ccc(-n4cnnc4)cc23)C1)c1ccccc1`, the IC50 stood at 74 nM in assay [1] and 0.72 nM in assay [2]. In addition, a half-maximal response in assay [3] (EC50) required 2.1 nM.

Turning to `C[C@H](NC[C@@H]1CCN(CCc2c[nH]c3ccc(-n4cnnc4)cc23)C1)c1ccccc1`, the IC50 in assay [1] was found to be 41 nM; in assay [2], 0.45 nM. This compound yielded an EC50 in assay [3] of 0.63 nM.

`CN(Cc1ccccc1)C[C@@H]1CCCN1CCc1c[nH]c2ccc(-n3cnnc3)cc12`: the IC50 was 15 nM in [1] and 0.8 nM in assay [2]. In assay [3], this compound had an EC50 of 3 nM.

Regarding `O=C1N[C@@H](Cc2ccc3[nH]cc(CCN4CC[C@@H](CNCc5ccccc5)C4)c3c2)CO1`, the IC50 in [4] is 17 nM; in assay [5], 49 nM; in assay [1], 49 nM; in assay [6], 0.35 nM; in [2] it was 0.35 nM; in [7] it was 3 µM. In assay [3], the EC50 was 1.7 nM. Besides, the Plasma concentration in [8] is < 2 ng/mL and 4 ng/mL.

Turning to `CN(Cc1ccccc1)C[C@@H]1CCN(CCc2c[nH]c3ccc(Cn4cncn4)cc23)C1`, the IC50 in assay [1] came out at 575 nM; in assay [2], 7.7 nM. The compound also returned an EC50 in assay [3] of 11 nM. Moreover, the Plasma concentration in assay [9] is 39 ng/mL and 114 ng/mL.

`CN(Cc1ccccc1)[C@@H]1CCN(CCc2c[nH]c3ccc(-n4cnnc4)cc23)C1` showed an IC50 in [2] of 37 nM.

Take `OC[C@@H]1CCN(CCc2c[nH]c3ccc(-n4cnnc4)cc23)C1`: the values for the IC50 in [1] and in assay [2] were 93 nM and 26 nM, respectively.

The compound `c1ccc(COC[C@@H]2CCN(CCc3c[nH]c4ccc(-n5cnnc5)cc34)C2)cc1` showed an IC50 in assay [1] of 85 nM.

For `c1cc2[nH]cc(CCN3CCCC3)c2cc1-n1cnnc1`, the IC50 was 28 nM in assay [1] and 3.1 nM in assay [2]. Besides, the EC50 in [3] came out at 2.3 nM.

As to `c1ccc(CO[C@H]2CCN(CCc3c[nH]c4ccc(-n5cnnc5)cc34)C2)cc1`, the IC50 in [1] was found to be 275 nM; in [2], 20 nM. For the same compound, it took 31 nM to reach a half-maximal effect in [3] (EC50).

Regarding `C[C@H](NC[C@@H]1CCN(CCc2c[nH]c3ccc(Cn4cncn4)cc23)C1)c1ccccc1`, the IC50 in assay [1] worked out at 305 nM; in assay [2] it was 2.5 nM. This compound also yielded an EC50 in [3] of 3 nM.

With `c1ccc(CNC[C@@H]2CCN(CCc3c[nH]c4ccc(Cn5cncn5)cc34)C2)cc1`, the IC50 was found to be 260 nM in [1] and 3.2 nM in [2]. Also, in assay [3], the EC50 was found to be 4.9 nM. Besides, the Plasma concentration in [9] is < 25 ng/mL and 55 ng/mL.

In assay [4], `c1ccc(CNC[C@@H]2CCN(CCc3c[nH]c4ccc(-n5cnnc5)cc34)C2)cc1` displayed an IC50 of 5.4 nM. In assay [3], this compound came in with a half-maximal effective concentration (EC50) of 0.8 nM. In assay [9], the Plasma concentration was less than 5 ng/mL.

The values are drawn from ChEMBL document CHEMBL1132587, “Synthesis and serotonergic activity of 3-[2-(pyrrolidin-1-yl)ethyl]indoles: potent agonists for the h5-HT1D receptor with high selectivity over the h5-HT1B receptor” (J Med Chem, 1999).
